According to ChEMBL document CHEMBL1949645, “In vitro and in vivo antifilarial activity evaluation of 3,6-epoxy [1,5]dioxocines: a new class of antifilarial agents” (Bioorg Med Chem Lett, 2012):
Values after ≈ are worked out from the molar mass of the structure shown.

Assays:
Brugia malayi [1] = test: Antifilarial activity against adult Brugia malayi by motility assay; assay type: functional, organism-based; conditions: for IC50: Brugia malayi
Outline: (§1)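 Brugia malayi (sub-periodic strain), female adult worms or microfilariae, scored by motility following the Murthy and Chatterjee method. Compounds and reference DEC dissolved in DMSO, final DMSO below 0.1% in incubation medium; DMSO-only controls. LC100 is the concentration giving 100% loss of motility (parasite death); IC50 is the concentration giving 50% motility inhibition.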

Brugia malayi [2] = test: Antifilarial activity against microfilariae Brugia malayi by motility assay; assay type: functional, organism-based; conditions: for IC50: Brugia malayi; outline: as §1
Brugia malayi [3] = test: Growth inhibition of adult Brugia malayi by MTT assay; assay type: functional
Outline: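 Adult female B. malayi worms were exposed in vitro to agents dissolved in DMSO, keeping final DMSO below 0.1%. Controls received DMSO alone. Results are given as mean % inhibition of MTT reduction.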

Brugia malayi [4] = test: Antifilarial activity against Brugia malayi infected in Meriones unguiculatus assessed as sterilized female worm at 200 mg/kg, sc administered 7 to 8 days post-adult worm transplantation for 5 days measured after 42 days; assay type: functional; conditions: route subcutaneous
Outline: (§2)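 Dosing was s.c. once daily × 5 days: 200 mg/kg (n = 4) or 25 mg/kg (n = 6), with vehicle-treated controls (n = 4). Read-outs were peritoneal-cavity microfilaraemia status, worms recovered (mean ± SD, P vs control) and % sterilized female worms.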

Brugia malayi [5] = test: Antifilarial activity against 5 to 7 months old Brugia malayi infected in Mastomys coucha assessed as reduction in worm burden at 200 mg/kg, sc administered 7 to 8 days post-adult worm transplantation for 5 days measured on day 91 relative to control; assay type: functional; set-up: scale not given: the % may be the effect or the level left; conditions: route subcutaneous
Outline: (§3)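 Mastomys coucha harbouring B. malayi were dosed at 200 or 50 mg/kg, with vehicle-treated animals as controls. Male, female and total adult worms recovered were counted and given as mean ± SD. Sterilized female worms were reported as count (%).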

Brugia malayi [6] = test: Antifilarial activity against 5 to 7 months old Brugia malayi infected in Mastomys coucha assessed as sterilized female worm at 200 mg/kg, sc administered 7 to 8 days post-adult worm transplantation for 5 days measured on day 91 (reference value: 19.62%); assay type: functional; conditions: route subcutaneous; outline: as §3
Brugia malayi [7] = test: Antifilarial activity against 5 to 7 months old Brugia malayi infected in Mastomys coucha assessed as reduction in worm burden at 50 mg/kg, sc administered 7 to 8 days post-adult worm transplantation for 5 days measured on day 91 relative to control; assay type: functional; set-up: scale not given: the % may be the effect or the level left; conditions: route subcutaneous; outline: as §3
Brugia malayi [8] = test: Antifilarial activity against 5 to 7 months old Brugia malayi infected in Mastomys coucha assessed as sterilized female worm at 50 mg/kg, sc administered 7 to 8 days post-adult worm transplantation for 5 days measured on day 91 (reference value: 19.62%); assay type: functional; conditions: route subcutaneous; outline: as §3
Brugia malayi [9] = test: Antifilarial activity against Brugia malayi infected in Meriones unguiculatus assessed as sterilized female worm at 25 mg/kg, sc administered 7 to 8 days post-adult worm transplantation for 5 days measured after 42 days; assay type: functional; conditions: route subcutaneous; outline: as §2

SMILES: CCC(C)c1cc(/C=C/C(=O)c2ccc(OC)cc2)cc2c1OCC1COC2O1 (racemic)
- LC100 (Brugia malayi [1]): >10 µg/mL
- LC100 (Brugia malayi [2]): >10 µg/mL

SMILES: Cc1cc(/C=C/C(=O)c2ccccc2)cc2c1OCC1COC2O1 (racemic)
- growth inhibition (GI) (Brugia malayi [3]): 15%
- LC100 (Brugia malayi [1]): 1.25 µg/mL
- IC50 (Brugia malayi [1]): 1 µg/mL (≈ 3.1 µM)
- LC100 (Brugia malayi [2]): 2.5 µg/mL
- IC50 (Brugia malayi [2]): 0.9 µg/mL (≈ 2.79 µM)
- Activity (Brugia malayi [4]): 29%

SMILES: Cc1cc(/C=C/C(=O)c2ccc(Cl)cc2)cc2c1OCC1COC2O1 (racemic)
- growth inhibition (GI) (Brugia malayi [3]): 39%
- LC100 (Brugia malayi [1]): 1.25 µg/mL
- IC50 (Brugia malayi [1]): 0.6 µg/mL (≈ 1.68 µM)
- LC100 (Brugia malayi [2]): 2.5 µg/mL
- IC50 (Brugia malayi [2]): 1.1 µg/mL (≈ 3.08 µM)
- Activity (Brugia malayi [4]): 29%

SMILES: Cc1ccc(C(=O)/C=C/c2cc(C)c3c(c2)C2OCC(CO3)O2)cc1 (racemic)
- growth inhibition (GI) (Brugia malayi [3]): 22%
- LC100 (Brugia malayi [1]): 1.25 µg/mL
- IC50 (Brugia malayi [1]): 0.4 µg/mL (≈ 1.19 µM)
- LC100 (Brugia malayi [2]): 5 µg/mL
- IC50 (Brugia malayi [2]): 1.8 µg/mL (≈ 5.35 µM)
- Activity (Brugia malayi [4]): 45%

SMILES: COc1ccc(C(=O)/C=C/c2cc(C)c3c(c2)C2OCC(CO3)O2)cc1 (racemic)
- growth inhibition (GI) (Brugia malayi [3]): 22%
- LC100 (Brugia malayi [1]): 10 µg/mL
- IC50 (Brugia malayi [1]): 3.5 µg/mL (≈ 9.93 µM)
- Activity (Brugia malayi [5]): 32.89%
- LC100 (Brugia malayi [2]): >10 µg/mL
- IC50 (Brugia malayi [2]): 3.9 µg/mL (≈ 11.1 µM)
- Activity (Brugia malayi [6]): 24.6%
- Activity (Brugia malayi [4]): 24%

SMILES: CCC(C)c1cc(/C=C/C(=O)c2ccccc2)cc2c1OCC1COC2O1 (racemic)
- LC100 (Brugia malayi [1]): 2.5 µg/mL
- IC50 (Brugia malayi [1]): 0.9 µg/mL (≈ 2.47 µM)
- LC100 (Brugia malayi [2]): 5 µg/mL
- IC50 (Brugia malayi [2]): 0.9 µg/mL (≈ 2.47 µM)
- Activity (Brugia malayi [4]): 27%

SMILES: CCC(C)c1cc(/C=C/C(=O)c2ccc(Cl)cc2)cc2c1OCC1COC2O1 (racemic)
- LC100 (Brugia malayi [1]): 5 µg/mL
- IC50 (Brugia malayi [1]): 1.6 µg/mL (≈ 4.01 µM)
- Activity (Brugia malayi [5]): 38.16%
- LC100 (Brugia malayi [2]): 10 µg/mL
- IC50 (Brugia malayi [2]): 3.5 µg/mL (≈ 8.77 µM)
- Activity (Brugia malayi [6]): 17.78%
- Activity (Brugia malayi [4]): 63%

SMILES: CCC(C)c1cc(/C=C/C(=O)c2ccc(C)cc2)cc2c1OCC1COC2O1 (racemic)
- LC100 (Brugia malayi [1]): 10 µg/mL
- IC50 (Brugia malayi [1]): 0.5 µg/mL (≈ 1.32 µM)
- LC100 (Brugia malayi [2]): >10 µg/mL

SMILES: O=C(/C=C/c1cc2c(c3ccccc13)OCC1COC2O1)c1ccccc1 (racemic)
- growth inhibition (GI) (Brugia malayi [3]): 34%
- LC100 (Brugia malayi [1]): >10 µg/mL
- LC100 (Brugia malayi [2]): >10 µg/mL

SMILES: O=C(/C=C/c1cc2c(c3ccccc13)OCC1COC2O1)c1ccc(Cl)cc1 (racemic)
- growth inhibition (GI) (Brugia malayi [3]): 41%
- LC100 (Brugia malayi [1]): >10 µg/mL
- LC100 (Brugia malayi [2]): >10 µg/mL

SMILES: Cc1ccc(C(=O)/C=C/c2cc3c(c4ccccc24)OCC2COC3O2)cc1 (racemic)
- growth inhibition (GI) (Brugia malayi [3]): 33%
- LC100 (Brugia malayi [1]): >10 µg/mL
- LC100 (Brugia malayi [2]): >10 µg/mL

SMILES: COc1ccc(C(=O)/C=C/c2cc3c(c4ccccc24)OCC2COC3O2)cc1 (racemic)
- growth inhibition (GI) (Brugia malayi [3]): 35%
- LC100 (Brugia malayi [1]): >10 µg/mL
- LC100 (Brugia malayi [2]): >10 µg/mL

SMILES: CCN(CC)C(=O)N1CCN(C)CC1.O=C(O)CC(O)(CC(=O)O)C(=O)O [DIETHYLCARBAMAZINE CITRATE]
- Activity (Brugia malayi [7]): 20.18%
- Activity (Brugia malayi [8]): 20.59%
- Activity (Brugia malayi [9]): 11%

SMILES: CCN(CC)C(=O)N1CCN(C)CC1 [DIETHYLCARBAMAZINE]
- growth inhibition (GI) (Brugia malayi [3]): 64%
- LC100 (Brugia malayi [1]): 800 µg/mL
- IC50 (Brugia malayi [1]): 289 µg/mL (≈ 1450 µM)
- LC100 (Brugia malayi [2]): 500 µg/mL
- IC50 (Brugia malayi [2]): 354 µg/mL (≈ 1780 µM)
